What was measured:
[1] = system: Streptococcus pneumoniae; test: Antibacterial activity against Streptococcus pneumoniae after 24 hrs by microdilution method; assay type: functional
In short: (§1)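 Broth microdilution in Mueller–Hinton medium run on an automated liquid handler. Compounds dissolved in DMF (5 mg/ml stock) and tested in medium from 64 to 0.125 µg/ml. Plates incubated 24 h at 37 °C, then growth read as absorbance at 600 nm. MIC taken as the concentration giving 90% growth inhibition.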

[2] = system: Staphylococcus aureus; test: Antibacterial activity against Staphylococcus aureus-M after 24 hrs by microdilution method; assay type: functional; in short: as §1
[3] = system: Streptococcus pneumoniae; test: Antibacterial activity against Streptococcus pneumoniae-M after 24 hrs by microdilution method; assay type: functional; in short: as §1
[4] = system: Staphylococcus aureus; test: Antibacterial activity against Staphylococcus aureus-cMLS after 24 hrs by microdilution method; assay type: functional; in short: as §1
[5] = system: Haemophilus influenzae; test: Antibacterial activity against Haemophilus influenzae after 24 hrs by microdilution method; assay type: functional; in short: as §1
[6] = system: Streptococcus pyogenes; test: Antibacterial activity against Streptococcus pyogenes after 24 hrs by microdilution method; assay type: functional; in short: as §1
[7] = system: Saccharomyces cerevisiae; test: Toxicity against Saccharomyces cerevisiae; assay type: organism-based; details: in vivo
In short: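 Yeast used as a surrogate for eukaryotic cell toxicity. Microdilution in Mueller–Hinton medium with compound from a DMF stock (5 mg/ml), final range 64 to 0.125 µg/ml. Incubated 24 h at 37 °C, with optical density read at 600 nm. MIC defined as the concentration inhibiting growth by 90%.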

[8] = system: Streptococcus pyogenes; test: Antibacterial activity against Streptococcus pyogenes-M after 24 hrs by microdilution method; assay type: functional; in short: as §1

MIC [1]: > 64 mg/L
MIC [2]: > 64 mg/L
MIC [3]: > 64 mg/L
MIC [4]: > 64 mg/L
MIC [5]: > 64 mg/L
MIC [6]: > 64 mg/L
MIC [8]: > 64 mg/L
Compound: CCNC(=O)N1C[C@H](C)C[C@@](C)(O)[C@H](O[C@@H]2O[C@H](C)C[C@H](N(C)C)[C@H]2O)[C@@H](C)[C@H](O)[C@@H](C)C(=O)O[C@H](CC)[C@@](C)(O)[C@H](O)[C@H]1C
Activity [7]: Non-toxic

Reference: ChEMBL document CHEMBL1143064, “Novel 9a-carbamoyl- and 9a-thiocarbamoyl-3-decladinosyl-6-hydroxy and 6-methoxy derivatives of 15-membered macrolides” (Bioorg Med Chem, 2007)
